For one data set, the target named is human 11β-HSD1 (Homo sapiens, UniProt P28845). The format is biochemical. The following applies: for activity against 11β-HSD1 (in words): HEK-293 lysates, recombinant human enzyme; for inhibition at 20 µM: read-out: inhibition of 11β-HSD1 enzyme activity. An outline of the steps: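 Lysates of HEK-293 cells stably co-expressing human 11β-HSD1 and H6PDH (HHH7 clone) were incubated 10 min at 37°C with 200 nM radiolabeled cortisone, 500 μM NADPH and test compound or DMSO vehicle (max 0.1%). Reactions were stopped with excess unlabeled cortisone/cortisol, giving about 20–25% conversion. Steroids were separated by TLC (chloroform:methanol 9:1) and counted by scintillation. Activity was normalized to vehicle; mean ± SD, ≥3 independent experiments. IC50 was skipped when residual activity at 20 μM exceeded 40%.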
Chain of human 11β-HSD1 (P28845 whole entry): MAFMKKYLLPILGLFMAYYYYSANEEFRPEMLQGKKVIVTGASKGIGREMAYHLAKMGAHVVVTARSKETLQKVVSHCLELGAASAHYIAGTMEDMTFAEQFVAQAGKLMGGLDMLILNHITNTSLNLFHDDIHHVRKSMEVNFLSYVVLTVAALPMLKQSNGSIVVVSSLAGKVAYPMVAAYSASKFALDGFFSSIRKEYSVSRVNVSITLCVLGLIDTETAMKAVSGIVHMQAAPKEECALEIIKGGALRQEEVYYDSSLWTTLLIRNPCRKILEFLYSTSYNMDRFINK

In data set [1] the target is T1, 11β-HSD2 (Homo sapiens, UniProt P80365).
T1 sequence (P80365 1-405): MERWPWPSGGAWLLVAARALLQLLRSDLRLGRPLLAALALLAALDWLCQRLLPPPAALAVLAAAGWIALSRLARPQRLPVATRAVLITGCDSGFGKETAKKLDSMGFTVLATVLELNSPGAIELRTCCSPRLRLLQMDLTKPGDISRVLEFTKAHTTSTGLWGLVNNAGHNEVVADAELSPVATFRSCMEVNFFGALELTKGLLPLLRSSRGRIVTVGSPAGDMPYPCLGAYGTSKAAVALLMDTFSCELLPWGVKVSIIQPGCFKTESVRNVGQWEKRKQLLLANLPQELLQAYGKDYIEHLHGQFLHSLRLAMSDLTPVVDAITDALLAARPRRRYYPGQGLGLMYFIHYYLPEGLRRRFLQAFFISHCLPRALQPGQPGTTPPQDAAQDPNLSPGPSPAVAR
Nature of the data set: 11β-HSD2 activity in lysates of HEK-293 cells stably expressing human 11β-HSD2. The format is biochemical. The following applies: for inhibition at 20 µM: read-out: inhibition of 11β-HSD2 enzyme activity; for residual 11β-HSD2 activity: 20 μM test substance. An outline of the steps: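 Reactions were stopped with excess unlabeled cortisone/cortisol, giving about 20–25% conversion. Products were separated by TLC (chloroform:methanol 9:1) and counted by scintillation. Activity was normalized to vehicle; mean ± SD, ≥3 independent experiments.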

The test system of another data set is 11β-HSD1. The following applies: cited from earlier work.
Data set [2] concerns 11β-HSD2. The following applies: cited from earlier work.
For data set [3] the following is noted: predominately to albumin; cited from earlier work.
The next data set addresses T2, human 17β-HSD2 (Homo sapiens, UniProt P37059).
T2 sequence (P37059 1-387): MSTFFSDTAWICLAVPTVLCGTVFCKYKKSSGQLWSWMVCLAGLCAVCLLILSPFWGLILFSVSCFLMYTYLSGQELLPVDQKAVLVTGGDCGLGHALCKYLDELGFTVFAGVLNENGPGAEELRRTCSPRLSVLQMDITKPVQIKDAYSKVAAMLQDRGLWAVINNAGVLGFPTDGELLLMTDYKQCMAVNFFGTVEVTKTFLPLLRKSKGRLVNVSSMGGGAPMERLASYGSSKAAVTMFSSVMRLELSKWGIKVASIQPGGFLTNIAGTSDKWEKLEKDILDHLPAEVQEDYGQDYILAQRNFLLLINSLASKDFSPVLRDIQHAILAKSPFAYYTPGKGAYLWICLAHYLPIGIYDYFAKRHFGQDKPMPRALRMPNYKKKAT
Nature of the data set: 17β-HSD2 activity in lysates of transiently transfected HEK-293 cells. Format: biochemical. Conditions: HEK-293 lysates, 200 nM estradiol; data not shown. An outline of the steps: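 Lysates of HEK-293 cells transiently expressing human 17β-HSD2 were incubated for 10 min at 37°C with 200 nM estradiol (containing 50 nCi [2,4,6,7-3H]-estradiol), 500 μM NAD+ and test compound or DMSO vehicle. Steroids were separated by TLC, with conversion quantified by scintillation counting. Results were normalized to the vehicle control. Data are mean ± SD from at least three independent experiments.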

The target in data set [4] is T1, 11β-HSD2. Nature of the data set: 11β-HSD2 activity in intact MCF-7 cells. Format: cell-based. An outline of the steps: (§1)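 Cells were grown in DMEM with 10% FBS (SW-620 passages 11–15, MCF-7 passages 19–27) and seeded at 100 000 (SW-620) or 50 000 (MCF-7) per well. After 24 h, medium was replaced by steroid- and serum-free DMEM with vehicle or inhibitor plus radiolabeled cortisol (10 nCi; 50 nM final). Incubation was at 37°C for 4 h (SW-620) or 5 h (MCF-7). Conversion was read by TLC and scintillation counting.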

The next data set deals with T3, human 17β-HSD1 (Homo sapiens, UniProt P14061).
T3 sequence (P14061 1-328): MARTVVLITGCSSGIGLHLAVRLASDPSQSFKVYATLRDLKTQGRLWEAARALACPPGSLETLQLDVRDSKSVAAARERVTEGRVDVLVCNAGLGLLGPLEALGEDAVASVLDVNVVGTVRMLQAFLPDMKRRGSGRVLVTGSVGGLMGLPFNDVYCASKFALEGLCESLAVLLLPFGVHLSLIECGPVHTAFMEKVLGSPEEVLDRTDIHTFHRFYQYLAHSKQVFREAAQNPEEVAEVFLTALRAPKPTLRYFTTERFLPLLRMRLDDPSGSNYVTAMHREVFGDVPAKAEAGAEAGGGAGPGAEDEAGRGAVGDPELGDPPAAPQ
Nature of the data set: 17β-HSD1 activity in lysates of transiently transfected HEK-293 cells. Format: biochemical. The following applies: HEK-293 lysates, 200 nM estrone; data not shown. An outline of the steps: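 Lysates of HEK-293 cells transiently expressing human 17β-HSD1 were incubated for 10 min at 37°C with 200 nM estrone (containing 50 nCi [2,4,6,7-3H]-estrone), 500 μM NADPH and test compound or DMSO vehicle. Steroids were separated by TLC, and substrate conversion was measured by scintillation counting. Activity was normalized to the vehicle control. Data are mean ± SD from at least three independent experiments.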

Data set [5] concerns the target T1, 11β-HSD2. Format: biochemical. Conditions: preincubation 0, 5, 20 min at 4°C or 10 min followed by dilution. The method, boiled down: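 Lysates of HEK-293 cells expressing human 11β-HSD2 were preincubated with test compound for 0, 5 or 20 min at 4°C before activity measurement. Alternatively, lysates were preincubated 10 min with compound, then diluted 1:2 or 1:4 before measuring 11β-HSD2 activity (radiolabeled cortisol, NAD+, TLC/scintillation). Data were normalized to DMSO control; mean ± SD, ≥3 independent experiments.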

For data set [6], the target named is T1, 11β-HSD2. Kind of data set: 11β-HSD2 activity in intact SW-620 cells. The format is cell-based. An outline of the steps:
as §1

The conditions of data set [7]: pulmonary alveolar cells; cited from earlier work.

With `CCCSc1ccc2nc(NC(=O)OC)[nH]c2c1` [Albendazole], the “activity against 11β-HSD1 (in words)” value at human 11β-HSD1 is “inactive”. Moreover, the “activity against 11β-HSD2 (in words)” value on 11β-HSD2 [1] (HEK-293 lysates, recombinant human enzyme) is “inactive”.

Take `CC(=O)N1CCN(c2ccc(OCC3COC(Cn4ccnc4)(c4ccc(Cl)cc4Cl)O3)cc2)CC1` (centres unmarked) [Ketoconazole]: in the data set with 11β-HSD1, the “inhibitory effect toward 11β-HSD1 (in words)” value is given as “weak inhibitory effects”. Besides, in the data set with 11β-HSD2 [2], the “inhibitory effect toward 11β-HSD2 (in words)” value is “weak inhibitory effects”.

By IC50 is commonly meant the concentration that inhibits the measured activity by half. On to `CC(O)C(C)n1ncn(-c2ccc(N3CCN(c4ccc(OCC5COC(Cn6cncn6)(c6ccc(Cl)cc6Cl)O5)cc4)CC3)cc2)c1=O` (centres unmarked) [OHI, hydroxyitraconazole], for which the plasma protein binding in data set [3] is 99.6%. For the same molecule, on human 17β-HSD2, the “inhibition of 17β-HSD2 activity” value is “None of the compounds inhibited 17β-HSD1 or 17β-HSD2 activity”. In addition, the IC50 against 11β-HSD2 [4] stood at 680 ± 200 nM; against 11β-HSD2 [1], 223 ± 31 nM; against 11β-HSD2 [6], 820 ± 180 nM. Also, the “inhibition of 17β-HSD1 activity” value at human 17β-HSD1 is given as “None of the compounds inhibited 17β-HSD1 or 17β-HSD2 activity”. The “irreversible 11β-HSD2 inhibition” value at 11β-HSD2 [5] is given as “excluded”. The “inhibition of human 11β-HSD2 (in words)” value at 11β-HSD2 [1] (5 μM, HEK-293 lysates, 200 nM cortisol) is listed as “complete inhibition”.

The term inhibition denotes the percentage by which the read-out fell short of the control. As for `CCN(CC)Cc1cc(Nc2ccnc3cc(Cl)ccc23)ccc1O` [amodiaquine], the inhibition at 20 µM at human 11β-HSD1 and at 11β-HSD2 [1] was less than 40% each time.

As for `Clc1ccc(CCC(Cn2ccnc2)Sc2c(Cl)cccc2Cl)cc1` (centres unmarked) [butoconazole], the inhibition at 20 µM on human 11β-HSD1 is not below 50%. Besides, the “residual 11β-HSD2 activity” value on 11β-HSD2 [1] (HEK-293 lysates) was determined as 44%.

Regarding `CCN(CC)CCCC(C)Nc1ccnc2cc(Cl)ccc12` (centres unmarked) [chloroquine], the inhibition at 20 µM at human 11β-HSD1 and on 11β-HSD2 [1] was less than 40% each time.

Take `CCC[C@@H]1C[C@@H](C(=O)N[C@@H]([C@H]2O[C@H](SC)[C@H](O)[C@@H](O)[C@H]2O)[C@H](C)Cl)N(C)C1` [clindamycin]: the inhibition at 20 µM on human 11β-HSD1 and on 11β-HSD2 [1] was less than 40% in each case.

In the case of `Cc1onc(-c2ccccc2Cl)c1C(=O)N[C@@H]1C(=O)N2[C@@H]1SC(C)(C)[C@@H]2C(=O)O` [cloxacillin], the inhibition at 20 µM at human 11β-HSD1 and at 11β-HSD2 [1] was less than 40% throughout.

Regarding `Cc1onc(-c2c(F)cccc2Cl)c1C(=O)N[C@@H]1C(=O)N2[C@@H]1SC(C)(C)[C@@H]2C(=O)O` [flucloxacillin], the inhibition at 20 µM at human 11β-HSD1 and at 11β-HSD2 [1] was less than 40% throughout.

In the case of `CC(=O)O[C@H]1C[C@@]2(C)[C@@H](C[C@@H](O)[C@H]3[C@@]4(C)CC[C@@H](O)[C@@H](C)[C@@H]4CC[C@@]32C)/C1=C(\CCC=C(C)C)C(=O)O` [fusidic acid], the inhibition at 20 µM on human 11β-HSD1 and at 11β-HSD2 [1] was less than 40% in each case.

As to `CCC[C@@H]1C[C@@H](C(=O)N[C@@H]([C@H]2O[C@H](SC)[C@H](O)[C@@H](O)[C@H]2O)[C@@H](C)O)N(C)C1` [lincomycin], the inhibition at 20 µM on human 11β-HSD1 and at 11β-HSD2 [1] was less than 40% throughout.

On to `CCOc1ccc2ccccc2c1C(=O)N[C@@H]1C(=O)N2[C@@H]1SC(C)(C)[C@@H]2C(=O)O` [nafcillin], for which the inhibition at 20 µM at human 11β-HSD1 and on 11β-HSD2 [1] was less than 40% in each case.

Regarding `N=C(N)c1ccc(OCCCCCOc2ccc(C(=N)N)cc2)cc1` [pentamidine], the inhibition at 20 µM at human 11β-HSD1 and at 11β-HSD2 [1] was less than 40% throughout.

In the case of `CC[C@@H]([C@H](C)O)n1ncn(-c2ccc(N3CCN(c4ccc(OC[C@@H]5CO[C@@](Cn6cncn6)(c6ccc(F)cc6F)C5)cc4)CC3)cc2)c1=O` [posaconazole], the “activity against 11β-HSD1 (in words)” value at human 11β-HSD1 is “inactivity towards 11β-HSD1”. In addition, the plasma protein binding in [3] was not below 98%. In addition, in [7], the “concentration in pulmonary alveolar cells compared with plasma” value is reported as 31-42 fold. In addition, the “inhibition of 17β-HSD2 activity” value on human 17β-HSD2 was “None of the compounds inhibited 17β-HSD1 or 17β-HSD2 activity”. The “residual 11β-HSD2 activity” value at 11β-HSD2 [4] (MCF-7 cells, 5 μM) was approximately 40%; on 11β-HSD2 [6] (SW-620 cells, 5 μM), “approximately 60%”. Besides, the “inhibition of 17β-HSD1 activity” value on human 17β-HSD1 is recorded as “None of the compounds inhibited 17β-HSD1 or 17β-HSD2 activity”. Further, at 11β-HSD2 [5], the “irreversible 11β-HSD2 inhibition” value is reported as “excluded”. The IC50 against 11β-HSD2 [1] came to 460 ± 98 nM. Besides, on 11β-HSD2 [1] (as determined in HEK-293 cell lysates), the “IC25 for 11β-HSD2” value was found to be 237 nM.

For the molecule `CCCN(CCC)S(=O)(=O)c1ccc(C(=O)O)cc1` [probenecid], the inhibition at 20 µM at human 11β-HSD1 and at 11β-HSD2 [1] was less than 40% in each case.

For `Clc1ccc(C(Cn2ccnc2)OCc2csc3c(Cl)cccc23)c(Cl)c1` (centres unmarked) [sertaconazole], at human 11β-HSD1, the inhibition at 20 µM is not below 50%. The “residual 11β-HSD2 activity” value on 11β-HSD2 [1] (HEK-293 lysates) is reported as 61%.

`Clc1ccc(C(Cn2ccnc2)OCc2ccsc2Cl)c(Cl)c1` (centres unmarked) [tioconazole]: the inhibition at 20 µM at human 11β-HSD1 was not below 50%. At 11β-HSD2 [1] (HEK-293 lysates), the “residual 11β-HSD2 activity” value amounted to 50%.

One may read the Km as the substrate concentration at which the rate is half of its maximum. Take `CC(C)(C)C(=O)C(Oc1ccc(Cl)cc1)n1cncn1` (centres unmarked) [triadimefon]: the 50% inhibitory concentration (IC50) in the data set on 11β-HSD1 (read-out: IC50 as competitive inhibitor of 11β-HSD1) is 15000 nM. Moreover, the Km in the data set with 11β-HSD1 (read-out: Km as substrate of 11β-HSD1) is 3.5 µM.

(Values after publication PMC6828556 (Biochemical pharmacology, 2017).)
